Source: ChEMBL document CHEMBL1127593, “14-epi stereoisomers of 25-hydroxy- and 1 alpha,25-dihydroxyvitamin D3: synthesis, isomerization to previtamins, and biological studies” (J Med Chem, 1994)

Experiments:
[1] = Compound was tested for rate constant for the forward reaction of isomerization of previtamin D to vitamin D; format: ADME
In short: (§1)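 Vitamin/previtamin ratio read by 1H-NMR integration. Kinetics run in triplicate over 59.8–89.7 °C with Arrhenius treatment; 1α-hydroxy analogue run once at 80 °C. Equilibrium constant at 80 °C taken after prolonged heating from either isomer.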

[2] = Compound was tested for the backward reaction of conversion of vitamin D to previtamin D; format: ADME; in short: as §1
[3] = Keq (k1/1-k) for the transformation of vitamin D to previtamin D; format: ADME; in short: as §1
[4] = Compound was tested for rate constant for the transformation of vitamin to previtamin; format: ADME; in short: as §1
[5] = tested on: vitamin D receptor (Gallus gallus); test: Compound was evaluated for chick vitamin D receptor relative competitive induces (relative to alpha, 25-(OH2)-D3)
[6] = Compound was tested for the backward reaction of conversion of vitamin D to previtaminD; format: ADME; in short: as §1

| Compound | k1 [1] [s⁻¹] | k-1 [2] [s⁻¹] | Keq [3] | Log A [4] [s-1] | RCI [5] | k-1 [6] [s⁻¹] |
| --- | --- | --- | --- | --- | --- | --- |
| C=C1CC[C@H](O)C/C1=C/C=C1\CCC[C@@]2(C)[C@@H]1CC[C@@H]2[C@H](C)CCCC(C)(C)O | 4.92e-05 | 0.000845 | 0.058 | 8.5 | – | – |
| CC1=C(/C=C\C2=CCC[C@@]3(C)[C@@H]2CC[C@@H]3[C@H](C)CCCC(C)(C)O)CC(O)CC1 (some centres undefined) | – | – | – | – | 0.011 | – |
| CC1=C(/C=C\C2=CCC[C@@]3(C)[C@@H]2CC[C@@H]3[C@H](C)CCCC(C)(C)O)C[C@@H](O)C[C@@H]1O | – | – | – | – | 1.6 | – |
| C=C1CC[C@H](O)C/C1=C/C=C1\CCC[C@]2(C)[C@@H]([C@H](C)CCCC(C)(C)O)CC[C@@H]12 [CALCIFEDIOL ANHYDROUS] | 0.000502 | – | 3.8 | – | – | 0.000135 |
| C=C1/C(=C\C=C2/CCC[C@]3(C)[C@@H]([C@H](C)CCCC(C)(C)O)CC[C@@H]23)C[C@@H](O)C[C@@H]1O [CALCITRIOL] | 0.000563 | – | 7.3 | 9.9 | – | 7.6e-05 |
| C=C1CC[C@H](O)C/C1=C/C=C1\CCC[C@]2(C)[C@@H]([C@H](C)CCCC(C)C)CC[C@@H]12 [CHOLECALCIFEROL] | – | – | – | 10.7 | – | – |
